Measured values as given in ChEMBL document CHEMBL1126709, “Structure-activity relationship studies at the benzodiazepine receptor (BZR): a comparison of the substitutent effects of pyrazoloquinolinone analogs” (J Med Chem, 1993).

Assays:
[1] = biological target: GABA-A receptor; anion channel; assay: Specific binding of [3H]Ro-151788 to GABA-A Benzodiazepine receptor in rat cortex
Procedure, shortened: (§1)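 Rat brain (Sprague-Dawley) cortex homogenized in 50 mM Tris-citrate pH 7.4, centrifuged at 20000g, washed five times and stored at -80 °C. About 0.12 mg protein was incubated with [3H]Ro15-1788 (1 nM final) for 1 h at 0–4 °C. Nonspecific binding was defined with 10 μM Ro14-7437. Bound label was separated by filtration and counted by scintillation. IC50 was taken from 10-concentration curves run in triplicate.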

[2] = biological target: GABA-A receptor; anion channel (Rattus norvegicus) (UniProt O09028+P15431+P18506+P18508+P19969+P20236+P23574+P23576+P28471+P28473+P30191+P62813+P63079+P63138+Q91ZM7+Q9ES14); assay: Relative binding to GABA-A receptor in the presence and absence of GABA; type: protein-complex assay
Procedure, shortened: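 GABA shift ratio is IC50 without GABA divided by IC50 with GABA. Both were measured as [3H]Ro15-1788 (1 nM) displacement in washed rat cortical membranes, 1 h at 0–4 °C, with filtration and scintillation counting. The GABA arm also contained NaCl (400 mM) and GABA (200 mM, as printed). Curves used 10 concentrations in triplicate.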

[3] = biological target: GABA-A receptor; anion channel; assay: Partial agonistic activity against specific binding of [3H]-Ro-15-1788 to GABA-A Benzodiazepine receptor in rat cortex; procedure, shortened: as §1

## O=c1c2cnc3ccccc3c2[nH]n1-c1ccccc1Cl
[1]
  IC50: 70 nM
[2]
  Ratio: 1

## O=c1c2cnc3ccc(Cl)cc3c2[nH]n1-c1ccc(Cl)cc1
[1]
  IC50: 4 nM
[2]
  Ratio: 1.47

## O=C1C2C=Nc3ccccc3C2=NN1c1ccc(Cl)cc1 (stereo not drawn) [CGS-9896]
[2]
  Ratio: 1.07
[3]
  IC50: 0.56 nM

## COc1ccc2ncc3c(=O)n(-c4ccccc4)[nH]c3c2c1
[1]
  IC50: 0.38 nM
[2]
  Ratio: 0.91

## COc1cccc(-n2[nH]c3c(cnc4ccccc43)c2=O)c1
[1]
  IC50: 0.58 nM
[2]
  Ratio: 1.1

## O=c1c2cnc3ccc(Cl)cc3c2[nH]n1-c1ccccc1
[1]
  IC50: 0.24 nM
[2]
  Ratio: 1.1

## O=C1C2C=Nc3ccccc3C2=NN1c1ccccc1 (stereo not drawn) [CGS-8216]
[2]
  Ratio: 0.99
[3]
  IC50: 0.13 nM

## O=c1c2cnc3ccccc3c2[nH]n1-c1cccc(Cl)c1
[1]
  IC50: 3.9 nM
[2]
  Ratio: 1.7

## COc1ccc(-n2nc3c4ccccc4[nH]cc-3c2=O)cc1
[2]
  Ratio: 0.94
[3]
  IC50: 0.38 nM

## COc1ccc2c(c1)ncc1c(=O)n(-c3ccccc3)[nH]c12
[1]
  IC50: 2.1 nM
[2]
  Ratio: 0.97

## COc1ccccc1-n1[nH]c2c(cnc3ccccc32)c1=O
[1]
  IC50: 990 nM

## O=c1c2cnc3ccc(Cl)cc3c2[nH]n1-c1ccccc1Cl
[1]
  IC50: 8 nM
[2]
  Ratio: 1.34
